Experimental data: ChEMBL document CHEMBL4219124, “Alleviating CYP and hERG liabilities by structure optimization of dihydrofuran-fused tricyclic benzo[d]imidazole series - Potent, selective and orally efficacious microsomal prostaglandin E synthase-1 (mPGES-1) inhibitors: Part-2” (Bioorg Med Chem Lett, 2018); call rule not given here
pIC50: −log10 of the molar value.

Key:
[1] = molecular target: T1, Prostaglandin E synthase (Homo sapiens, UniProt O14684); assay: Inhibition of mPGES1 in human A549 cells assessed as reduction in IL-1beta-induced PGE2 production preincubated for 30 mins followed by incubation with IL-1beta for 16 to 20 hrs measured after 10 mins by HTRF assay; assay type: cell-based
T1 sequence (O14684 whole entry): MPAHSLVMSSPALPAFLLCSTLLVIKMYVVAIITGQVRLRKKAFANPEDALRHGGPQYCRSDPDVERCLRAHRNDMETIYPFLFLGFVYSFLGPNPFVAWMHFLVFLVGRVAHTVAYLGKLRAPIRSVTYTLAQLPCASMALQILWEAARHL

[2] = molecular target: T1, Prostaglandin E synthase; assay: Inhibition of recombinant human mPGES1 expressed in CHO cells assessed as reduction in PGE2 production using PGH2 as substrate incubated for 10 mins followed by substrate addition measured for 1 min; assay type: cell-based
[3] = molecular target: CYP2D6 (Homo sapiens, UniProt P10635); assay: (§1) Inhibition of CYP2D6 in human liver microsomes at 10 uM after 20 mins in presence of NADPH by LC-MS/MS analysis; assay type: ADME; conditions: liver microsomes
CYP2D6, sequence (P10635 whole entry, canonical isoform): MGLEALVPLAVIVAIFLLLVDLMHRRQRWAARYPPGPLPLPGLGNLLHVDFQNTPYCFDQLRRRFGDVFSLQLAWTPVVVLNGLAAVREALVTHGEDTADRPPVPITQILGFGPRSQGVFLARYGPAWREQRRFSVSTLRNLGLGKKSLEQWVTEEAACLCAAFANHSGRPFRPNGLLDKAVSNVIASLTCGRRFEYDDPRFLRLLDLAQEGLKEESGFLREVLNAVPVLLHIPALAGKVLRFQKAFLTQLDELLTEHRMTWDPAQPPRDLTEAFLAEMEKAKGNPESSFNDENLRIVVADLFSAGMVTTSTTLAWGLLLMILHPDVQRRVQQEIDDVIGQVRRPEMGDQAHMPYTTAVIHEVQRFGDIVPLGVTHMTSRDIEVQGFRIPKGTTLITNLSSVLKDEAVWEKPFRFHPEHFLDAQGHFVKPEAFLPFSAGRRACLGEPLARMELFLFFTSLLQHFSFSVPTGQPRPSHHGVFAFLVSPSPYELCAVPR
Summary of the method: (§2)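 Percent inhibition of each CYP isoform by test compound at 10 µM, compared with a no-inhibitor control. Run in triplicate.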

[4] = Metabolic stability in human liver microsomes assessed as parent compound remaining at 1 uM after 60 mins in presence of NADPH by LC-MS/MS analysis; assay type: ADME, microsome; conditions: read-out: Stability
Summary of the method: (§3)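 Compound incubated 60 min at 37 °C with human, rat or guinea pig liver microsomes; percent parent remaining, triplicates.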

[5] = Metabolic stability in rat liver microsomes assessed as parent compound remaining at 1 uM after 60 mins in presence of NADPH by LC-MS/MS analysis; assay type: ADME, microsome; conditions: read-out: Stability; summary of the method: as §3
[6] = molecular target: T2, CYP1A2 (Homo sapiens, UniProt P05177); assay: Inhibition of CYP1A2 in human liver microsomes at 10 uM after 20 mins in presence of NADPH by LC-MS/MS analysis; assay type: ADME; summary of the method: as §2
T2 sequence (P05177 whole entry): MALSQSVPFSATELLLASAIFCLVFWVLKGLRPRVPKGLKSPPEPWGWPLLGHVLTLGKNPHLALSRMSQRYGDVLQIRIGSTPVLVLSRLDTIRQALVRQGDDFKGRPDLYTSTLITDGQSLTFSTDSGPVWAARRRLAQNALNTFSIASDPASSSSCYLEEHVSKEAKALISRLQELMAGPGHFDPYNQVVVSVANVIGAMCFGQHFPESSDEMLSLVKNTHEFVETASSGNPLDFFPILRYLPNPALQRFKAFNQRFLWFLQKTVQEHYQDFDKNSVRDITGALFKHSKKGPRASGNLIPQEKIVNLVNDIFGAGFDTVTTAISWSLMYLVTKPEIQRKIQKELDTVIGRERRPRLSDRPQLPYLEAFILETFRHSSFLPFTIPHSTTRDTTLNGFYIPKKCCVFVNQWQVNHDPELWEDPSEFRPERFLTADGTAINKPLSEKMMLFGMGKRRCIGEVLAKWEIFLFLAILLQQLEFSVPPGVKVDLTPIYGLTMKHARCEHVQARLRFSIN

[7] = molecular target: CYP2C9 (Homo sapiens, UniProt P11712); assay: Inhibition of CYP2C9 in human liver microsomes at 10 uM after 20 mins in presence of NADPH by LC-MS/MS analysis; assay type: ADME; summary of the method: as §2
CYP2C9, sequence (P11712 whole entry): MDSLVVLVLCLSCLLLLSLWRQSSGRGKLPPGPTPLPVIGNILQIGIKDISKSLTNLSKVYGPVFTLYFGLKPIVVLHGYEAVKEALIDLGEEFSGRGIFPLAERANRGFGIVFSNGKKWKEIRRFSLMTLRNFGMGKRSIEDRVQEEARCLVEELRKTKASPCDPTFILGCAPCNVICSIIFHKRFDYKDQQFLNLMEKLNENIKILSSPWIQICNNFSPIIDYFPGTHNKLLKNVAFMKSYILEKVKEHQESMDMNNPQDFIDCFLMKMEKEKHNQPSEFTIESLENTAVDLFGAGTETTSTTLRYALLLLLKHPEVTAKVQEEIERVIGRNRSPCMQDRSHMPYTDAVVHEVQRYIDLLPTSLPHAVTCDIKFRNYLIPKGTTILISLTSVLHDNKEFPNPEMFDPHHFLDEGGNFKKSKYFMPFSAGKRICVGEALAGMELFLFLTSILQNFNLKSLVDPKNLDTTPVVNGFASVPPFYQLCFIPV

[8] = molecular target: CYP2C19 (Homo sapiens, UniProt P33261); assay: Inhibition of CYP2C19 in human liver microsomes at 10 uM after 40 mins in presence of NADPH by LC-MS/MS analysis; assay type: ADME; summary of the method: as §2
CYP2C19, sequence (P33261 whole entry): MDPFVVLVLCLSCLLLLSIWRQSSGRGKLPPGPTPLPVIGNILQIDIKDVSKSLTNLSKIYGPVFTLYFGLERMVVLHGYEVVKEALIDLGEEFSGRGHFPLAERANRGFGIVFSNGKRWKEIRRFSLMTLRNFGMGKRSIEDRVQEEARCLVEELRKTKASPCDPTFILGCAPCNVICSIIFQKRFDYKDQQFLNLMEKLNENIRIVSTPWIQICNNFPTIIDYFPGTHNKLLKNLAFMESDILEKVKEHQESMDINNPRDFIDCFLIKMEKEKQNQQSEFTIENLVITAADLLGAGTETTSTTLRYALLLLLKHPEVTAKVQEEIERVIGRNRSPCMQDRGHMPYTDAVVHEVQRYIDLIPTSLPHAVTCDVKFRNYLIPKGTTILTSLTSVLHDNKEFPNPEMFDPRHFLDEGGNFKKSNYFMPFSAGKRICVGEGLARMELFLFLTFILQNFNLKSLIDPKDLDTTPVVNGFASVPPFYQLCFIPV

[9] = Metabolic stability in guinea pig liver microsomes assessed as parent compound remaining at 1 uM after 60 mins in presence of NADPH by LC-MS/MS analysis; assay type: ADME, Cavia porcellus, microsome; conditions: read-out: Stability; summary of the method: as §3
[10] = molecular target: CYP3A4 (Homo sapiens, UniProt P08684); assay: Inhibition of CYP3A4 in human liver microsomes at 10 uM after 20 mins in presence of NADPH by LC-MS/MS analysis; assay type: ADME; summary of the method: as §2
CYP3A4, sequence (P08684 whole entry): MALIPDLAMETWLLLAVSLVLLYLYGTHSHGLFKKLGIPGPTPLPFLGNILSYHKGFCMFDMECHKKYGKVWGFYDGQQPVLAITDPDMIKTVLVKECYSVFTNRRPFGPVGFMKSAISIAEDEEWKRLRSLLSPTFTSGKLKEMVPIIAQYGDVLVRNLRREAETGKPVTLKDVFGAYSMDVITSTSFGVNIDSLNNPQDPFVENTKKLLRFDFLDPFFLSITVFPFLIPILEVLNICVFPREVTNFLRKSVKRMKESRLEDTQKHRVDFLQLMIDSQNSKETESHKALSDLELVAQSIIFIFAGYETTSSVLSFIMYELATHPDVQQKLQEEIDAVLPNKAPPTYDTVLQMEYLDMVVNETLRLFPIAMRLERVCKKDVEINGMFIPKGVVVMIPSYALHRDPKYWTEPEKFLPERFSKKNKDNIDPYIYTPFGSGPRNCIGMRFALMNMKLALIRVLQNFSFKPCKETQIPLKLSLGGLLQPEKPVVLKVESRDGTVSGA

[11] = Protein binding in guinea pig plasma at 10 uM after 5 hrs by equilibrium dialysis based LC-MS/MS analysis; assay type: ADME, cell-free, Cavia porcellus; conditions: read-out: PPB (converted)
Summary of the method: (§4)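 Equilibrium dialysis at 10 μM compound; result expressed as percent bound.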

[12] = Protein binding in human plasma at 10 uM after 5 hrs by equilibrium dialysis based LC-MS/MS analysis; assay type: ADME, cell-free; conditions: read-out: PPB (converted); summary of the method: as §4
[13] = molecular target: hERG (KCNH2) (Homo sapiens, UniProt Q12809); assay: Inhibition of human ERG at 10 uM by patch clamp assay relative to control
hERG (KCNH2), sequence (Q12809 whole entry): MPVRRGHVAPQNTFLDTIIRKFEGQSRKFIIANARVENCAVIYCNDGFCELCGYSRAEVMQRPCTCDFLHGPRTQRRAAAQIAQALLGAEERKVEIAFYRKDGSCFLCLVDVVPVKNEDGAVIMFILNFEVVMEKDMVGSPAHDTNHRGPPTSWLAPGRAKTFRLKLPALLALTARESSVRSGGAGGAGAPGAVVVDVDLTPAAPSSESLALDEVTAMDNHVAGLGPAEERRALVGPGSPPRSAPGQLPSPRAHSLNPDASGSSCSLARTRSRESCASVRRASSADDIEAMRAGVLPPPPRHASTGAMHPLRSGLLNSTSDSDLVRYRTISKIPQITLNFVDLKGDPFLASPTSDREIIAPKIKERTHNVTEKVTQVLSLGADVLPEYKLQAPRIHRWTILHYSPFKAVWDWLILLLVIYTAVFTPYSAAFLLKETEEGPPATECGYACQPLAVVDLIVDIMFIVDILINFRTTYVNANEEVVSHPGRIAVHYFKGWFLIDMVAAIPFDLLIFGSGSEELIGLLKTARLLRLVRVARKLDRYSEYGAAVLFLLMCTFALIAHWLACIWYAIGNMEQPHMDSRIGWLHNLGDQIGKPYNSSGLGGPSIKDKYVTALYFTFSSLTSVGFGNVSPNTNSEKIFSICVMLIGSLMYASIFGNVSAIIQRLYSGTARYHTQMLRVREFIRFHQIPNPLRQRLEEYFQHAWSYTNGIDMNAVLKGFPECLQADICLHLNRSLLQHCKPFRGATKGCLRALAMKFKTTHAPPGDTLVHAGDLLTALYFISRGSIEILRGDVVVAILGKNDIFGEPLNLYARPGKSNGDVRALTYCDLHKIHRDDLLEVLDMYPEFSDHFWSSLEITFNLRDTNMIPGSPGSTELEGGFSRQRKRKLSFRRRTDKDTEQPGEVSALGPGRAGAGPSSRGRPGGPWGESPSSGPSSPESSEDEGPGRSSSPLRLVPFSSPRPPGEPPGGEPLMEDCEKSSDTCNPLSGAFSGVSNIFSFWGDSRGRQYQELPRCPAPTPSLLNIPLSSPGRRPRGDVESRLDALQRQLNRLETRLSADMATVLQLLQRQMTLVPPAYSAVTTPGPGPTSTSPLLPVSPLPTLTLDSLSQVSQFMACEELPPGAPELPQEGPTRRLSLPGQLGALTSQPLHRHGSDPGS
Summary of the method: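 hERG current measured by patch clamp with test compound at 10 µM; result given as % inhibition.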

[14] = molecular target: T1, Prostaglandin E synthase; assay: Inhibition of mPGES1 in human whole blood assessed as reduction in LPS-induced PGE2 production measured after 20 to 24 hrs
[15] = molecular target: Cytochrome P450 2D6 (Homo sapiens, UniProt P10635); assay: as §1; assay type: ADME; conditions: microsomes, 20 min, 10 µM; summary of the method: as §2
Cytochrome P450 2D6, sequence (P10635 whole entry): as the sequence (P10635 whole entry, canonical isoform) above

[16] = Apparent passive permeability of the compound by PAMPA; assay type: ADME
Summary of the method: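 Passive permeability by PAMPA, using a 2% lecithin in dodecane membrane. Run in triplicate.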

SMILES | pIC50 [1] | pIC50 [2] | inhibition at 20 min, 10 µM [3] [%] | remaining at 1 h, 1 µM [4] [%] | remaining at 1 h, 1 µM [5] [%] | inhibition at 20 min, 10 µM [6] [%] | inhibition at 20 min, 10 µM [7] [%] | inhibition at 40 min, 10 µM [8] [%] | remaining at 1 h, 1 µM [9] [%] | inhibition at 20 min, 10 µM [10] [%] | fraction unbound at 5 h, 10 µM [11] | fraction unbound at 5 h, 10 µM [12] | inhibition at 10 µM [13] [%] | pIC50 [14] | inhibition (INH) [15] | Papp [16] [×10⁻⁶ cm/s]
Cc1cccc(Cl)c1Nc1nc2cc(C(=O)Nc3ccc(C(F)(F)F)cn3)c3c(c2[nH]1)CC(C)(C)O3 | 7.57 | 7.49 |  |  |  |  |  |  |  |  |  |  |  |  |  | 
Cn1c(Nc2c(F)cccc2Cl)nc2cc(C(=O)Nc3ccc(C(F)(F)F)cc3)c3c(c21)CC(C)(C)O3 |  |  | -5 | 100 | 68 | 34 | 44 | -7 | 68 |  |  |  |  |  |  | 
Cc1ccc(NC(=O)c2cc3nc(Nc4c(F)cccc4Cl)n(C)c3c3c2OC(C)(C)C3)c(F)c1 | 8.51 | 7.80 | 14 | 68 | 71 | 26 | 52 | 24 | 58 | 23 | < 0.005 | < 0.005 | 12.8 | 6.75 |  | 
CC1(C)Cc2c(c(C(=O)Nc3ccc(C(F)(F)F)cn3)cc3nc(Nc4c(F)cccc4Cl)[nH]c23)O1 | 7.85 | 7.60 |  |  |  |  |  |  |  |  |  |  |  | 6.02 |  | 
CC1(C)Cc2c(c(C(=O)Nc3cc(C4CC4)ccc3F)cc3nc(Nc4c(Cl)cccc4Cl)[nH]c23)O1 | 8.49 | 7.80 | 5 | 95 | 92 | 14 | 26 | 10 | 74 | 21 |  |  |  | 6.71 |  | 
CC1(C)Cc2c(c(C(=O)Nc3c(F)cccc3F)cc3nc(Nc4c(Cl)cccc4Cl)[nH]c23)O1 | 7.82 | 8.19 |  | 72 |  | 14 | 35 | 41 | 80 | 24 |  |  |  | 6.18 | Not Active | 
CC1(C)Cc2c(c(C(=O)Nc3ccccc3C(F)(F)F)cc3nc(Nc4c(Cl)cccc4Cl)[nH]c23)O1 | 8.28 | 8.31 |  |  |  | 18 | 16 | 30 | 86 | 17 |  |  |  | 6.30 | Not Active | 
Cc1cccc(Cl)c1Nc1nc2cc(C(=O)Nc3ccc(C(F)(F)F)cc3)c3c(c2[nH]1)CC(C)(C)O3 | 7.96 | 7.85 | 6 | 100 |  | 25 | 46 | 19 | 62 | 34 | < 0.005 | < 0.005 |  | 6.47 |  | 
CC1(C)Cc2c(c(C(=O)Nc3cc(C4CC4)ccc3F)cc3nc(Nc4c(F)cccc4Cl)[nH]c23)O1 | 8.22 | 8.44 | 7 | 100 | 93 | 36 | 42 | 22 | 93 | -12 |  |  |  | 5.86 |  | 
CC1(C)Cc2c(c(C(=O)Nc3ccccc3C(F)(F)F)cc3nc(Nc4c(F)cccc4Cl)[nH]c23)O1 | 8.01 | 8.29 | 4 | 93 |  | 17 | 29 | 46 | 89 | 11 | < 0.005 | < 0.005 |  | 6.27 |  | 0.12
Cc1cc(C(F)(F)F)ccc1NC(=O)c1cc2nc(Nc3c(F)cccc3Cl)[nH]c2c2c1OC(C)(C)C2 | 8.22 | 8.21 | 16 | 82 | 91 | 26 | 1 | 38 | 72 | 20 |  |  | 16.2 | 6.57 |  | 0.31
Cc1cccc(Cl)c1Nc1nc2cc(C(=O)Nc3cc(C4CC4)ccc3F)c3c(c2[nH]1)CC(C)(C)O3 |  | 8.00 | 31 | 93 | 89 | 14 | 12 | 24 | 55 | -13 |  |  |  | 6.35 |  | 
CC1(C)Cc2c(c(C(=O)Nc3cc(C(F)F)ccc3F)cc3nc(Nc4c(F)cccc4Cl)[nH]c23)O1 | 8.20 | 8.04 | -1 | 88 | 86 | 31 | 42 | 22 | 68 | 4 | 0.005 | 0.0018 |  | 6.47 |  | 
Cn1c(Nc2c(F)cccc2Cl)nc2cc(C(=O)Nc3ccc(C(F)(F)F)cn3)c3c(c21)CC(C)(C)O3 | 8.40 | 7.92 | 3 | 58 | 66 | 14 | 52 | 10 | 69 | 17 | 0.0035 | 0.0015 |  | 6.17 |  | 
CC1(C)Cc2c(c(C(=O)Nc3ccc(C(F)(F)F)cc3F)cc3nc(Nc4c(F)cccc4Cl)[nH]c23)O1 | 8.02 | 8.51 |  | 100 |  |  | 39 | 16 | 80 | 37 | < 0.005 | < 0.005 |  | 6.24 |  | 
Cc1cccc(Cl)c1Nc1nc2cc(C(=O)Nc3ccc(F)c(C(F)(F)F)c3)c3c(c2[nH]1)CC(C)(C)O3 | 8.00 | 8.27 |  | 95 | 97 |  | 47 | 31 | 80 | 30 |  |  |  | 6.06 |  | 
Cn1c(Nc2c(F)cccc2Cl)nc2cc(C(=O)Nc3ccc(C4CC4)cc3)c3c(c21)CC(C)(C)O3 | 8.37 | 8.31 | 25 | 97 | 96 | 41 | 47 | 24 | 51 | 19 |  |  |  | 6.46 |  | 
